Shown are actives, neighbours in structure and some others; about 2.9% of the full set was active somewhere.
RanGTP-Imp inh: disruptors of Ran-importin-beta complex formation – biochemical, FRET, CFP-Ran, YFP-importin-beta, homogeneous, primary screen; AID 2216; actives 1.1% (n = 300,000); inhibition, % (no concentration beside the values); cell-free CFP-Ran/YFP-importin-beta FRET ratio;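 active means more than half of the replicate wells show a fall in the fluorescence ratio signal beyond about 16%, limit read from the data, passing the limit was not always enough; inconclusive means exactly half of the replicate wells pass the set limit; inactive means fewer than half of replicates pass the limit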
Runt-SMMHC FRET: inhibitors of human RUNX1 Runt domain binding to CBFb-SMMHC; AID 1434; inhibition, % at 20 µM; actives 0.74% (n = 220,000); Cerulean-Runt/Venus-CBFb-SMMHC FRET ratio 530/480, 1 h; Q01196+Q13951;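 active means mean inhibition across duplicate retests at 20 µM reaching about 50%, limit read from the data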;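 further: inhibitors lower the FRET ratio by blocking Runt binding to CBFb-SMMHC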
Hck-Nef inh: inhibitors of human Hck kinase activated by Nef; AID 463187; Recombinant Hck-YEEI plus Nef, Z-Lyte FRET kinase assay; actives 0.68% (n = 220,000); inhibition, % at 20 µM; P08631;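 active means Hck-Nef kinase inhibition above about 50%, limit read from the data; inactive means inhibition below that limit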
PfM18AAP inh: PfM18AAP enzyme inhibition; recombinant PfM18AAP, H-Glu-NHMec fluorogenic cleavage; inhibition, % at 7.35 µM; actives 1.2% (n = 290,000);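 active means inhibition above the campaign mean inhibition over all tested compounds plus 3 SD, cut at about 28% in these data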
RBBP9 inh: human RBBP9 hydrolase inhibition | recombinant RBBP9, FP-Rh probe fluorescence polarization | actives 0.2% (n = 220,000) | inhibition, % at 7.94 µM;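 active means inhibition above the campaign mean of all tested compounds plus 3 SD, cut at about 14% in these data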
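Test system: recombinant human RBBP9. Quantity: 2.5 µM RBBP9 dispensing solution, before mixing. Detection: FP readout at 525/598 nm. Reagent: Serine-hydrolase probe FP-Rh, 375 nM pre-mixing. Measure: % inhibition. Control set: DMSO-treated enzyme wells and wells lacking RBBP9. Buffer or medium: Tris-NaCl-Pluronic buffer, pH 8.0. Times: preincubation 30 min plus labeling 45 min at 25 °C.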
Runt-CBFb FRET: inhibitors of human RUNX1 Runt domain binding to CBFb; Q01196+Q13951; Cerulean-Runt/Venus-CBFb FRET ratio 530/480, 1 h; inhibition, % at 20 µM; actives 0.46% (n = 220,000); AID 1496;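 active means inhibition over about 50% at 20 µM in the single-dose screen, limit read from the data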
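Assay system: Cerulean-tagged RUNX1 Runt domain (FRET donor) fusion protein / Amount: 100 nM each of Venus-CBFb and Cerulean-Runt domain / Medium: Tris buffer pH 7.5 with salts and BSA / Also added: Venus-CBFb 100 nM / Schedule: 1 h complex formation plus 1 h compound treatment, room temperature / Signal: FRET fluorescence / Read-out: loss of energy transfer signal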
Numbers stand for hits; i = inactive; ? = inconclusive; nt = not tested or not shown.

SMILES	RanGTP-Imp inh	Runt-SMMHC FRET	Hck-Nef inh	PfM18AAP inh	RBBP9 inh	Runt-CBFb FRET
O=C(Nc1ccc2cn[nH]c2c1)c1c(Cl)cccc1Cl	i	i	i	i	i	i
O=C(Nc1ncccc1Cl)c1cc2ccccc2o1	i	nt	nt	i	nt	nt
COc1ccc(CCC(=O)OCC(=O)Nc2ccc(OC)c(OC)c2)cc1OC	i	nt	nt	i	nt	nt
OCCNC(=S)NCCc1ccccc1	i	i	i	i	i	i
COc1ccc2nc(NCCCNC(=O)c3cc(OC)c(OC)c(OC)c3)c(C#N)cc2c1	125.7	i	i	i	i	56.8
CCCCCCc1cc2cc(-c3nnc(-c4cc(OC)c(OC)c(OC)c4)o3)c(=O)oc2cc1O	139	75	i	i	i	123
COC(=O)c1c(NC(=O)Cc2ccccc2)sc2c1CCN(C(C)C)C2	i	nt	nt	i	nt	nt
O=c1[nH]c(SCc2ccccc2Cl)nc2[nH]ncc12	?	i	i	48.1	i	i
CCCn1nc(NC(=O)c2ccco2)c2cc3ccccc3nc21	46	i	i	i	i	i
O=C(CCc1ccccc1)NNC(=S)NC(=O)c1ccccc1	i	i	i	i	i	i
O=C(Cc1ccccc1Cl)NCc1cccnc1	i	nt	nt	i	nt	nt
O=c1c2ccccc2[nH]c2ccc(F)cc12	116	87	71	i	i	i
CC(C)c1csc(CN2CCCC(CNC(=O)c3cccc4ccccc34)C2)n1 (stereo unspecified)	i	nt	nt	i	nt	nt
O=c1c2ccccc2cnn1-c1ccc(Cl)cc1	i	i	i	i	i	i
O=S(=O)(c1ccccc1)N(CC(O)COc1ccccc1)c1ccccc1 (stereo unspecified)	i	i	i	i	i	i
O=C(COc1ccc(Cl)cc1)Nc1cc2c3c(c1)CC(=O)N3CCC2	i	nt	nt	nt	nt	nt
O=[N+]([O-])c1ccccc1N/N=C/c1c[nH]c2ccccc12	i	i	i	i	i	i
CCCc1cc(=O)oc2cc(C)cc(OCC(=O)N[C@@H](CSCc3ccccc3)C(=O)O)c12	i	nt	nt	i	nt	nt
O=C(NC(=S)NNC(=O)c1ccccc1O)c1ccc([N+](=O)[O-])cc1	i	nt	nt	30	nt	nt
COC(=O)[C@@]12CCCCN1[C@H](c1ccc(-c3ccc(F)cc3)cc1)[C@@H]1C(=O)N(C)C(=O)[C@@H]12	i	nt	nt	nt	nt	nt
O=C(Nc1nc2c(s1)CN(Cc1ccccc1)CC2)C1CCCC1	i	118	i	i	i	53
Nc1nonc1C(=O)NCCNCc1ccccc1OCc1ccc(F)cc1	18	i	i	i	i	i
C/C(CCC1CC(C)(C)OC1=O)=N\NC(N)=S (stereo unspecified)	i	i	i	i	i	i
CN1CCCc2cc3c(C(F)(F)F)cc(=O)oc3nc21	132	i	i	i	i	i
COC(=O)c1c(NC(=O)C2CC=CCC2C(=O)O)sc2c1CCCCC2 (stereo unspecified)	i	nt	nt	29.0	nt	nt
SMILES	RanGTP-Imp inh	Runt-SMMHC FRET	Hck-Nef inh	PfM18AAP inh	RBBP9 inh	Runt-CBFb FRET
CC1CCc2sc3ncn4nc(C(=O)NCc5ccco5)nc4c3c2C1 (stereo unspecified)	119.9	i	i	i	i	i
CCCn1nc(NC(=O)C2CCCO2)c2cc3ccc(C)cc3nc21 (stereo unspecified)	20.9	i	i	i	i	i
CN(C)CCCn1c(N)c(C#N)c2nc3ccccc3nc21	61	80	i	i	i	i
COc1cc(NC(=O)C2Cc3ccccc3CN2S(C)(=O)=O)cc(OC)c1 (stereo unspecified)	i	nt	nt	i	nt	nt
O=[N+]([O-])c1ccc(N2CCOCC2)cc1SCc1ccco1	i	i	i	31.5	i	i
CC1=CC(c2ccc(Cl)cc2)n2nc(NC(=O)CCC(=O)O)nc2N1 (stereo unspecified)	i	54.4	i	i	i	i
COc1cccc(-c2cc(C(F)(F)F)n3ncc(C(=O)O)c3n2)c1	i	i	i	i	i	i
C/C=C/c1ccc(OCC(=O)N2CCc3cc(OC)c(OC)cc3C2)c(OC)c1	i	nt	nt	i	nt	nt

Source: PubChem BioAssay (several laboratories)
